Active and inactive are the calls of the source. No cut-off for these calls is given here.
How the values were obtained:
[1] = target: T1, Histamine H4 receptor (Homo sapiens, UniProt Q9H3N8); assay: Agonist activity at human H4 receptor; conditions: read-out: EC50
[2] = target: T1, Histamine H4 receptor; assay: Displacement of [3H]histamine from human recombinant histamine H4 receptor expressed in SK-N-MC cells after 45 mins by competition binding analysis; assay type: cell-based
[3] = target: T1, Histamine H4 receptor; assay: Antagonist activity at human histamine H4 receptor expressed in SK-N-MC cells assessed as reduction of histamine-induced inhibition of cAMP-mediated beta-galactosidase reporter gene activity treated 10 mins prior to histamine challenge by microplate reader analysis; assay type: functional, cell-based; conditions: read-out: pA2 (converted)
[4] = target: Histamine H3 receptor (Homo sapiens, UniProt Q9Y5N1); assay: Displacement of [3H]N-alpha-methylhistamine from human recombinant histamine H3 receptor expressed in SK-N-MC cells after 45 mins by competition binding analysis; assay type: cell-based
Chain of Histamine H3 receptor (Q9Y5N1 whole entry): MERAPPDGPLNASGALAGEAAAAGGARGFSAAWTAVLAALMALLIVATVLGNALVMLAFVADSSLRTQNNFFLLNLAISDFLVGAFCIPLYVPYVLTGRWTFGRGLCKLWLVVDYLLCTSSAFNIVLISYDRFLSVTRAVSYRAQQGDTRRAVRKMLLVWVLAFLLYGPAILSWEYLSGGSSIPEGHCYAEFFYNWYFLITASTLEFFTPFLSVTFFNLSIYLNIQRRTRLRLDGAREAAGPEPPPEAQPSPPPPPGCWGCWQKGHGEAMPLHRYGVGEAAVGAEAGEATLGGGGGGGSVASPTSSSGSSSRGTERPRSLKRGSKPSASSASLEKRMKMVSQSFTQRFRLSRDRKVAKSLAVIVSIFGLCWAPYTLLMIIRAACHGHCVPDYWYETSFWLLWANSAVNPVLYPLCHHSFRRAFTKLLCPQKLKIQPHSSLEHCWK

[5] = Clearance in rat at 2 mg/kg, iv; assay type: ADME, organism-based; parameters: dose 2 mg/kg, route intravenous; conditions: in vivo
[6] = Permeability from apical to basolateral side in human Caco cells; assay type: ADME, cell-based; conditions: Caco-2, read-out: permeability
[7] = target: T2, Histamine H4 receptor (Mus musculus, UniProt Q91ZY2); assay: Displacement of [3H]histamine from mouse histamine H4 receptor expressed in SK-N-MC cells after 45 mins by competition binding analysis; assay type: cell-based
T2 sequence (Q91ZY2 whole entry): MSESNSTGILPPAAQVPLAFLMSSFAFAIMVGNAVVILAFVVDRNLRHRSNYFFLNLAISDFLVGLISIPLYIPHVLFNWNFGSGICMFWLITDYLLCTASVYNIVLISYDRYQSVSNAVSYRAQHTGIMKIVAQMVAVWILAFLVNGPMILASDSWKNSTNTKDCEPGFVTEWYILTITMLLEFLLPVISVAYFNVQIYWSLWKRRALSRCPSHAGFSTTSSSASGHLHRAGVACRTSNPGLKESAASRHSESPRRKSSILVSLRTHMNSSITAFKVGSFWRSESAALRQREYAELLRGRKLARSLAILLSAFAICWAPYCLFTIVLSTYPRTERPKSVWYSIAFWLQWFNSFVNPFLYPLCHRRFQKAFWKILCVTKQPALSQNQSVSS
How it was run: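 Transfected cells expressing the H4 receptor, competition against [3H]histamine. Ki is the geometric mean of at least three independent determinations (each in triplicate), calculated by the Cheng–Prusoff equation.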

[8] = Volume of distribution at steady state in rat at 2 mg/kg, iv; assay type: ADME, organism-based; parameters: dose 2 mg/kg, route intravenous; conditions: in vivo, read-out: Vdss
[9] = Half life in rat microsomes; assay type: ADME, Microsome
[10] = target: Voltage-gated inwardly rectifying potassium channel KCNH2 (Homo sapiens, UniProt Q12809); assay: Inhibition of human ERG channel transfected in HEK293 cells assessed as reduction in delayed rectifier current by patch clamp assay; assay type: cell-based
Chain of Voltage-gated inwardly rectifying potassium channel KCNH2 (Q12809 whole entry): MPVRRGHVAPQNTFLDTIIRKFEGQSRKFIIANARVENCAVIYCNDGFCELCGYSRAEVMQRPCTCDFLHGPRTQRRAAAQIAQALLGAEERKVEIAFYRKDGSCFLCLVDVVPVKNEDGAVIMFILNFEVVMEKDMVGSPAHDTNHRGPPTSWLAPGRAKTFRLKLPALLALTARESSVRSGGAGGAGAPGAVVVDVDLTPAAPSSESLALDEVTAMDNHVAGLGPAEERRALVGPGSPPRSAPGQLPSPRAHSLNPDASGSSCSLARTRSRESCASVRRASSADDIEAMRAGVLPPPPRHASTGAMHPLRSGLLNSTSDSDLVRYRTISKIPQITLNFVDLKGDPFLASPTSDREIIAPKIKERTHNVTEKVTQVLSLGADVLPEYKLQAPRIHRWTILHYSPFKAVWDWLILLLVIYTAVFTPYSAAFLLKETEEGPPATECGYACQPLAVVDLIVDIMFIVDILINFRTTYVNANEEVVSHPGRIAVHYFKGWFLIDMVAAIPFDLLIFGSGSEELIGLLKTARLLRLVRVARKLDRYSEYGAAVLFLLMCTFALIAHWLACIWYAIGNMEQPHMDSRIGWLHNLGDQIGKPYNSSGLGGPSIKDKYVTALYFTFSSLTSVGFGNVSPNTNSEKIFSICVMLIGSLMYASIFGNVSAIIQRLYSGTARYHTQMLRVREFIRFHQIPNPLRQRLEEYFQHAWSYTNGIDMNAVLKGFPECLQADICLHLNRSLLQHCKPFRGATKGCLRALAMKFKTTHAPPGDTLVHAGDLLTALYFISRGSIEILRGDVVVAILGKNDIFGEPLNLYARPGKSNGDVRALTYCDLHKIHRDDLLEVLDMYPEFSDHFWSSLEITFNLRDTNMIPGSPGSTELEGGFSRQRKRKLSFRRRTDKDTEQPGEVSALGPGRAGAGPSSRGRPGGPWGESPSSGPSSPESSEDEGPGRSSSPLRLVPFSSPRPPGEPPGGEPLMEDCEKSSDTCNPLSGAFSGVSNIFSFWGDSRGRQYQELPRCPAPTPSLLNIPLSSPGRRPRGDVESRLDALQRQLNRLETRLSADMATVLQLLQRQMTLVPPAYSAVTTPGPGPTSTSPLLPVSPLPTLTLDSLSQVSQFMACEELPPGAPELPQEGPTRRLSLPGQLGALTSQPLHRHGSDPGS
How it was run: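 The delayed rectifier current (IKr) was recorded in hERG-transfected HEK293 cells with the compound at 3 μM.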

[11] = target: T2, Histamine H4 receptor; assay: Antagonist activity at mouse histamine H4 receptor expressed in SK-N-MC cells assessed as reduction of histamine-induced inhibition of cAMP-mediated beta-galactosidase reporter gene activity treated 10 mins prior to histamine challenge by microplate reader analysis; assay type: functional, cell-based; conditions: read-out: pA2 (converted)
[12] = Oral bioavailability in rat at 10 mg/kg; assay type: ADME, organism-based; conditions: in vivo
[13] = AUC in rat at 2 mg/kg, iv; assay type: ADME, organism-based; parameters: dose 2 mg/kg, route intravenous; conditions: plasma
[14] = Cmax in rat at 10 mg/kg, po; assay type: ADME, organism-based; parameters: dose 10 mg/kg, route oral; conditions: in vivo
[15] = Half life in human microsomes; assay type: ADME, Microsome
[16] = Permeability from basolateral to apical side in human Caco cells; assay type: ADME, cell-based; conditions: Caco-2, read-out: permeability
[17] = Fraction unbound in human plasma; assay type: ADME, cell-free
[18] = system: Mus musculus; assay: Antiinflammatory activity in po dosed Balb/c mouse assessed as inhibition of LPS-induced TNF-alpha release at plasma concentration of 62.5 nM administered 30 mins prior to LPS challenge measured after 2 hrs by ELISA; assay type: functional, organism-based
[19] = Half life in rat at 2 mg/kg, iv; assay type: ADME, organism-based; parameters: dose 2 mg/kg, route intravenous; conditions: in vivo
[20] = Half life in rat at 10 mg/kg, po; assay type: ADME, organism-based; parameters: dose 10 mg/kg, route oral; conditions: in vivo
[21] = Tmax in beagle dog at 10 mg/kg, po; assay type: ADME, organism-based, Canis lupus familiaris; parameters: dose 10 mg/kg, route oral; conditions: in vivo
[22] = AUC in Sprague-Dawley rat at 2 mg/kg, iv; assay type: ADME, organism-based; parameters: dose 2 mg/kg, route intravenous; conditions: plasma
[23] = Oral bioavailability in Sprague-Dawley rat at 10 mg/kg; assay type: ADME, organism-based; conditions: in vivo
[24] = Tmax in Sprague-Dawley rat at 10 mg/kg, po; assay type: ADME, organism-based; parameters: dose 10 mg/kg, route oral; conditions: in vivo
[25] = Oral bioavailability in beagle dog at 10 mg/kg; assay type: ADME, organism-based, Canis lupus familiaris; conditions: in vivo
[26] = Half life in Balb/c mouse at 20 mg/kg, po; assay type: ADME, organism-based; parameters: dose 20 mg/kg, route oral; conditions: in vivo
[27] = Half life in beagle dog at 10 mg/kg, po; assay type: ADME, organism-based, Canis lupus familiaris; parameters: dose 10 mg/kg, route oral; conditions: in vivo
[28] = system: Rattus norvegicus; assay: Volume of distribution at steady state in Sprague-Dawley rat at 2 mg/kg, iv; assay type: ADME, organism-based; parameters: dose 2 mg/kg, route intravenous; conditions: in vivo
[29] = Initial plasma concentration in beagle dog at 2 mg/kg, iv; assay type: ADME, organism-based, Canis lupus familiaris; parameters: dose 2 mg/kg, route intravenous
[30] = Half life in beagle dog at 2 mg/kg, iv; assay type: ADME, organism-based, Canis lupus familiaris; parameters: dose 2 mg/kg, route intravenous; conditions: in vivo
[31] = Cmax in beagle dog at 10 mg/kg, po; assay type: ADME, organism-based, Canis lupus familiaris; parameters: dose 10 mg/kg, route oral; conditions: in vivo
[32] = AUC in Sprague-Dawley rat at 10 mg/kg, po; assay type: ADME, organism-based; parameters: dose 10 mg/kg, route oral; conditions: plasma
[33] = Tmax in Balb/c mouse at 20 mg/kg, po; assay type: ADME, organism-based; parameters: dose 20 mg/kg, route oral; conditions: in vivo
[34] = Initial plasma concentration in Sprague-Dawley rat at 2 mg/kg, iv; assay type: ADME, organism-based; parameters: dose 2 mg/kg, route intravenous
[35] = Half life in Sprague-Dawley rat at 10 mg/kg, po; assay type: ADME, organism-based; parameters: dose 10 mg/kg, route oral; conditions: in vivo
[36] = Cmax in Sprague-Dawley rat at 10 mg/kg, po; assay type: ADME, organism-based; parameters: dose 10 mg/kg, route oral; conditions: in vivo
[37] = AUC in Balb/c mouse at 20 mg/kg, po; assay type: ADME, organism-based; parameters: dose 20 mg/kg, route oral; conditions: plasma
[38] = Volume of distribution at steady state in beagle dog at 2 mg/kg, iv; assay type: ADME, organism-based, Canis lupus familiaris; parameters: dose 2 mg/kg, route intravenous; conditions: in vivo, read-out: Vdss
[39] = system: Rattus norvegicus; assay: Half life in Sprague-Dawley rat at 2 mg/kg, iv; assay type: ADME, organism-based; parameters: dose 2 mg/kg, route intravenous; conditions: in vivo
[40] = Cmax in Balb/c mouse at 20 mg/kg, po; assay type: ADME, organism-based; parameters: dose 20 mg/kg, route oral; conditions: in vivo
[41] = system: Canis familiaris; assay: AUC in beagle dog at 2 mg/kg, iv; assay type: ADME, organism-based, Canis lupus familiaris, Plasma; parameters: dose 2 mg/kg, route intravenous; conditions: in vivo
[42] = AUC in beagle dog at 10 mg/kg, po; assay type: ADME, organism-based, Canis lupus familiaris; parameters: dose 10 mg/kg, route oral; conditions: plasma
[43] = system: Rattus norvegicus; assay: Clearance in Sprague-Dawley rat at 2 mg/kg, iv; assay type: ADME, organism-based; parameters: dose 2 mg/kg, route intravenous; conditions: in vivo

T1 sequence (Q9H3N8 whole entry): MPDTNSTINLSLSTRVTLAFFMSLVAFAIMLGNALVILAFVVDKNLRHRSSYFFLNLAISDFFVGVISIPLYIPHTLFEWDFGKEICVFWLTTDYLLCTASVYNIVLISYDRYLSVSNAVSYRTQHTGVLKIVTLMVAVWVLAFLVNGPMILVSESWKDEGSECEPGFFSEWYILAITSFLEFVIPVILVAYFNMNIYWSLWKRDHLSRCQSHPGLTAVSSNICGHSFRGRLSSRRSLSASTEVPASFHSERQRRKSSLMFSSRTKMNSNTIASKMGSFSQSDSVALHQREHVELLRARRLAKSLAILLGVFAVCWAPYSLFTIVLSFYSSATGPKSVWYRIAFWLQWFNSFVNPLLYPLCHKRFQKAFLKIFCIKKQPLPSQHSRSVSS

Nc1nc(C2CCCC2)cc(N2C[C@H]3NCCO[C@@H]3C2)n1 (racemic)
EC50 [1]: > 10000 nM | Ki [2]: 56 nM | Kb [3]: 126 nM

CN[C@@H]1CCN(c2cc(C(F)(F)F)nc(N)n2)C1
Ki [2]: > 10000 nM

CCc1cc(N2CC[C@@H](NC)C2)nc(N)n1
Ki [4]: 670 nM | clearance [5]: 5 mL/min/kg | Papp A→B [6]: 54 ×10⁻⁶ cm/s | EC50 [1]: > 10000 nM | Ki [7]: 62 nM | Vd [8]: 6.3 L/kg | half-life [9]: 1.05 h | INH [10]: > 10 µM | Kb [11]: 50.1 nM | bioavailability [12]: 50% | AUC [13]: 11 µM·h | Cmax [14]: 1.5 µM | half-life [15]: > 2 h | Papp B→A [16]: 14 ×10⁻⁶ cm/s | fraction unbound [17]: 0.26 | inhibition [18]: Active | half-life [19]: 5.3 h | half-life [20]: 9.7 h | Kb [3]: 10 nM

CN[C@@H]1CCN(c2cc(C3CCCCC3)nc(N)n2)C1
EC50 [1]: > 10000 nM | Ki [2]: 2.3 nM | Kb [3]: < 0.1 nM

Cc1cnc(OCCCCC2CCN(C)CC2)cc1-c1nc2c(C)c(F)ccc2[nH]1
Ki [2]: 5 nM

CN[C@@H]1CCN(c2cc(C3CCCC3)nc(N)n2)C1
EC50 [1]: > 10000 nM | Ki [2]: 1.1 nM | Kb [3]: 0.251 nM

CN1CCN(c2cc(C3CCCC3)nc(N)n2)CC1
EC50 [1]: > 10000 nM | Ki [2]: 1.4 nM | Kb [3]: 0.126 nM

CN[C@@H]1CCN(c2cc(C34CC5CC(CC(C5)C3)C4)nc(N)n2)C1
EC50 [1]: > 10000 nM | Ki [2]: 1.7 nM | Kb [3]: < 0.1 nM

Nc1nc(C2CCCC2)cc(N2C[C@H]3CCN[C@H]3C2)n1
EC50 [1]: > 10000 nM | Ki [2]: 2.9 nM | Kb [3]: 0.1 nM

Nc1nc(C2CCCC2)cc(N2CCC3(CCCN3)C2)n1 (centres undefined)
EC50 [1]: > 10000 nM | Ki [2]: 11.2 nM | Kb [3]: 2.51 nM

Nc1nc(C2CCCC2)cc(N2C[C@H]3CNC[C@H]3C2)n1
Ki [2]: 328 nM

CN[C@@H]1CCN(c2cc(Cc3ccccc3)nc(N)n2)C1
Tmax [21]: 0.6 h | AUC [22]: 11 µM·h | bioavailability [23]: 50% | Tmax [24]: 5 h | bioavailability [25]: 112% | EC50 [1]: > 10000 nM | half-life [26]: 5.2 h | half-life [27]: 10 h | Vdss [28]: 6.3 L/kg | C0 [29]: 2.5 µM | half-life [30]: 9.3 h | Cmax [31]: 4.2 µM | AUC [32]: 27.8 µM·h | Tmax [33]: 0.5 h | C0 [34]: 19 µM | half-life [35]: 9.3 h | Cmax [36]: 1.6 µM | AUC [37]: 60 µM·h | Vd [38]: 15.1 L/kg | t1/2 [39]: 5.3 h | Cmax [40]: 8.5 µM | AUC [41]: 8.1 µM·h | AUC [42]: 45 µM·h | CL [43]: 5.5 mL/min/kg | Kb [3]: 10 nM

CN[C@@H]1CCN(c2nc(N)nc3c2CCCC3)C1
EC50 [1]: > 10000 nM | Kb [3]: 25.1 nM

Nc1nc(C2CCCC2)cc(N2CC(N)C2)n1
EC50 [1]: 1300 nM | Ki [2]: 5.5 nM | Kb [3]: 25.1 nM

Nc1nc(Cc2ccccc2)cc(N2CC[C@@H](N)C2)n1
Ki [2]: 100 nM

Nc1nc(C2CCCC2)cc(N2C[C@H]3CCCN[C@H]3C2)n1
EC50 [1]: > 10000 nM | Ki [2]: 1.8 nM | Kb [3]: < 0.1 nM

CN1C[C@@H]2CN(c3cc(C4CCCC4)nc(N)n3)C[C@@H]2C1
EC50 [1]: > 10000 nM | Kb [3]: 20 nM

From ChEMBL document CHEMBL3232922, “Discovery and SAR of 6-alkyl-2,4-diaminopyrimidines as histamine H₄ receptor antagonists” (J Med Chem, 2014)
